{"source": "ChEMBL document CHEMBL4177578", "about": "“Synthesis, pharmacological activities and molecular docking studies of pyrazolyltriazoles as anti-bacterial and anti-inflammatory agents” (Bioorg Med Chem, 2017)", "format_in_all_cases": "functional", "key": {"Salmonella typhi [1]": {"system": "Salmonella typhi", "test": "Antimicrobial activity against Salmonella typhi incubated for 12 to 16 hrs followed by plating in nutrient agar by tube dilution method", "conditions": "Salmonella enterica subsp. enterica serovar Typhi", "method_in_brief": "(§1)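 After 12-16 h at 37 °C in tube dilution (500 to 1.9 µg/mL; 1 mL inoculum at OD 0.2), the culture from each tube was plated on nutrient agar. MBC is the concentration at which cells are completely killed.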"}, "[2]": {"test": "Anti-inflammatory activity at 50 ug/ml using bovine serum albumin and egg albumin proteins incubated at 37 degC for 20 mins and then heated to 95 degC for 20 mins by UV-visible Spectrophotometry based protein denaturation method", "method_in_brief": "(§2)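 Albumin (bovine serum or egg) at 1% in 50 mM sodium phosphate buffer pH 6.4. Mixture is 0.1 ml test sample (1 mg/ml) plus 0.2 ml albumin, made to 5 ml with buffer. Held 37 °C for 20 min, then 95 °C for 20 min. Cooled to room temperature, turbidity read at 660 nm. % inhibition = (Abs control − Abs sample)/Abs control × 100. Triplicate, averaged.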"}, "[3]": {"test": "Anti-inflammatory activity at 100 ug/ml using bovine serum albumin and egg albumin proteins incubated at 37 degC for 20 mins and then heated to 95 degC for 20 mins by UV-visible Spectrophotometry based protein denaturation method", "method_in_brief": "as §2"}, "Salmonella typhi [4]": {"system": "Salmonella typhi", "test": "Antimicrobial activity against Salmonella typhi incubated for 12 to 16 hrs by tube dilution method", "conditions": "Salmonella enterica subsp. enterica serovar Typhi", "method_in_brief": "(§3)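 Broth tube dilution, two-fold serial dilutions from 500 to 1.9 µg/mL plus a drug-free control tube. Each tube inoculated with 1 mL culture at OD 0.2 (~McFarland standard), 37 °C for 12-16 h. Turbidity compared with the control tube. MIC is the lowest concentration giving complete growth inhibition.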"}, "Salmonella typhi [5]": {"system": "Salmonella typhi", "test": "Antimicrobial activity against Salmonella typhi at 1 mg/ml incubated for 20 to 30 mins followed by incubation for 24 hrs at 37 degC by agar plate method", "conditions": "Salmonella enterica subsp. enterica serovar Typhi", "method_in_brief": "(§4)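 Agar well diffusion on nutrient agar. Plates swabbed with 60 µL inoculum, 8 mm wells loaded with 100 µL sample at 1.0 mg/mL, streptomycin standard and control in separate wells. Plates held 20–30 min at 4 °C for diffusion, then 24 h at 37 °C. Zone diameter read in mm; triplicate.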"}, "Micrococcus luteus [6]": {"system": "Micrococcus luteus", "test": "Antimicrobial activity against Micrococcus luteus at 1 mg/ml incubated for 20 to 30 mins followed by incubation for 24 hrs at 37 degC by agar plate method", "method_in_brief": "(§5)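 Agar well diffusion on nutrient agar. Plates swabbed with 60 µL inoculum; 8 mm wells loaded with 100 µL of compound at 1.0 mg/mL. Held 20–30 min at 4 °C for diffusion, then 24 h at 37 °C. Inhibition zone diameter read in mm. Triplicate.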"}, "Micrococcus luteus [7]": {"system": "Micrococcus luteus", "test": "Antimicrobial activity against Micrococcus luteus incubated for 12 to 16 hrs by tube dilution method", "method_in_brief": "(§6)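 Tube dilution, serial from 500 to 1.9 µg/mL, plus drug-free control tube. Each tube inoculated with 1 mL culture at OD 0.2, incubated 37 °C for 12–16 h. MIC is the lowest concentration with no growth by turbidity. MBC is found by plating each tube on nutrient agar: the lowest concentration at which all cells are killed.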"}, "[8]": {"test": "Anti-inflammatory activity using bovine serum albumin and egg albumin proteins incubated at 37 degC for 20 mins and then heated to 95 degC for 20 mins by UV-visible Spectrophotometry based protein denaturation method", "method_in_brief": "as §2"}, "Salmonella paratyphi [9]": {"system": "Salmonella paratyphi", "test": "Antimicrobial activity against Salmonella paratyphi incubated for 12 to 16 hrs by tube dilution method", "conditions": "Salmonella enterica subsp. enterica serovar Paratyphi A", "method_in_brief": "as §3"}, "Micrococcus luteus [10]": {"system": "Micrococcus luteus", "test": "Antimicrobial activity against Micrococcus luteus incubated for 12 to 16 hrs followed by plating in nutrient agar by tube dilution method", "method_in_brief": "as §6"}, "Salmonella paratyphi [11]": {"system": "Salmonella paratyphi", "test": "Antimicrobial activity against Salmonella paratyphi incubated for 12 to 16 hrs followed by plating in nutrient agar by tube dilution method", "conditions": "Salmonella enterica subsp. enterica serovar Paratyphi A", "method_in_brief": "as §1"}, "Staphylococcus aureus": {"system": "Staphylococcus aureus", "test": "Antimicrobial activity against Staphylococcus aureus at 1 mg/ml incubated for 20 to 30 mins followed by incubation for 24 hrs at 37 degC by agar plate method", "method_in_brief": "as §5"}, "Salmonella paratyphi [12]": {"system": "Salmonella paratyphi", "test": "Antimicrobial activity against Salmonella paratyphi at 1 mg/ml incubated for 20 to 30 mins followed by incubation for 24 hrs at 37 degC by agar plate method", "conditions": "Salmonella enterica subsp. enterica serovar Paratyphi A", "method_in_brief": "as §4"}}, "note": "Activity calls are given as the source filed them. The rule behind the calls is not given here.", "data": [{"smiles": "COC(=O)c1nnn(Cc2cn(-c3ccc(C)cc3)nc2-c2ccccc2)c1C(=O)OC", "values": [{"measurement": "MBC", "setting": "Salmonella typhi [1]", "result": "inactive"}, {"measurement": "inhibition", "setting": "[2]", "result": "inactive"}, {"measurement": "inhibition", "setting": "[3]", "result": "inactive"}, {"measurement": "MIC", "setting": "Salmonella typhi [4]", "result": "inactive"}, {"measurement": "diameter of the inhibition zone (DIZ)", "setting": "Salmonella typhi [5]", "result": "inactive"}, {"measurement": "diameter of the inhibition zone (DIZ)", "setting": "Micrococcus luteus [6]", "result": "inactive"}, {"measurement": "MIC", "setting": "Micrococcus luteus [7]", "result": "inactive"}, {"measurement": "IC50", "setting": "[8]", "result": "Not Active"}, {"measurement": "MIC", "setting": "Salmonella paratyphi [9]", "result": "inactive"}, {"measurement": "MBC", "setting": "Micrococcus luteus [10]", "result": "inactive"}, {"measurement": "MBC", "setting": "Salmonella paratyphi [11]", "result": "inactive"}, {"measurement": "diameter of the inhibition zone (DIZ)", "setting": "Staphylococcus aureus", "result": "inactive"}, {"measurement": "diameter of the inhibition zone (DIZ)", "setting": "Salmonella paratyphi [12]", "result": "inactive"}]}, {"smiles": "COC(=O)c1nnn(Cc2cn(-c3ccccc3)nc2-c2ccc(Cl)cc2)c1C(=O)OC", "values": [{"measurement": "MBC", "setting": "Salmonella typhi [1]", "result": "inactive"}, {"measurement": "inhibition", "setting": "[2]", "result": "inactive"}, {"measurement": "inhibition", "setting": "[3]", "result": "inactive"}, {"measurement": "MIC", "setting": "Salmonella typhi [4]", "result": "inactive"}, {"measurement": "diameter of the inhibition zone (DIZ)", "setting": "Salmonella typhi [5]", "result": "inactive"}, {"measurement": "diameter of the inhibition zone (DIZ)", "setting": "Micrococcus luteus [6]", "result": "inactive"}, {"measurement": "MIC", "setting": "Micrococcus luteus [7]", "result": "inactive"}, {"measurement": "IC50", "setting": "[8]", "result": "Not Active"}, {"measurement": "MIC", "setting": "Salmonella paratyphi [9]", "result": "inactive"}, {"measurement": "MBC", "setting": "Micrococcus luteus [10]", "result": "inactive"}, {"measurement": "MBC", "setting": "Salmonella paratyphi [11]", "result": "inactive"}, {"measurement": "diameter of the inhibition zone (DIZ)", "setting": "Staphylococcus aureus", "result": "inactive"}, {"measurement": "diameter of the inhibition zone (DIZ)", "setting": "Salmonella paratyphi [12]", "result": "inactive"}]}, {"smiles": "Cc1ccc(-n2cc(CN=[N+]=[N-])c(-c3ccccc3)n2)cc1C", "values": [{"measurement": "MBC", "setting": "Salmonella typhi [1]", "result": "inactive"}, {"measurement": "inhibition", "setting": "[2]", "result": "inactive"}, {"measurement": "inhibition", "setting": "[3]", "result": "inactive"}, {"measurement": "MIC", "setting": "Salmonella typhi [4]", "result": "inactive"}, {"measurement": "diameter of the inhibition zone (DIZ)", "setting": "Salmonella typhi [5]", "result": "inactive"}, {"measurement": "diameter of the inhibition zone (DIZ)", "setting": "Micrococcus luteus [6]", "result": "inactive"}, {"measurement": "MIC", "setting": "Micrococcus luteus [7]", "result": "inactive"}, {"measurement": "IC50", "setting": "[8]", "result": "Not Active"}, {"measurement": "MIC", "setting": "Salmonella paratyphi [9]", "result": "inactive"}, {"measurement": "MBC", "setting": "Micrococcus luteus [10]", "result": "inactive"}, {"measurement": "MBC", "setting": "Salmonella paratyphi [11]", "result": "inactive"}, {"measurement": "diameter of the inhibition zone (DIZ)", "setting": "Staphylococcus aureus", "result": "inactive"}, {"measurement": "diameter of the inhibition zone (DIZ)", "setting": "Salmonella paratyphi [12]", "result": "inactive"}]}, {"smiles": "Cc1ccc(-c2cn(Cc3cn(-c4ccccc4)nc3-c3ccccc3)nn2)cc1", "values": [{"measurement": "MBC", "setting": "Salmonella typhi [1]", "result": "inactive"}, {"measurement": "inhibition", "setting": "[2]", "result": "inactive"}, {"measurement": "inhibition", "setting": "[3]", "result": "inactive"}, {"measurement": "MIC", "setting": "Salmonella typhi [4]", "result": "inactive"}, {"measurement": "diameter of the inhibition zone (DIZ)", "setting": "Salmonella typhi [5]", "result": "inactive"}, {"measurement": "diameter of the inhibition zone (DIZ)", "setting": "Micrococcus luteus [6]", "result": "inactive"}, {"measurement": "MIC", "setting": "Micrococcus luteus [7]", "result": "inactive"}, {"measurement": "IC50", "setting": "[8]", "result": "Not Active"}, {"measurement": "MIC", "setting": "Salmonella paratyphi [9]", "result": "inactive"}, {"measurement": "MBC", "setting": "Micrococcus luteus [10]", "result": "inactive"}, {"measurement": "MBC", "setting": "Salmonella paratyphi [11]", "result": "inactive"}, {"measurement": "diameter of the inhibition zone (DIZ)", "setting": "Staphylococcus aureus", "result": "inactive"}, {"measurement": "diameter of the inhibition zone (DIZ)", "setting": "Salmonella paratyphi [12]", "result": "inactive"}]}, {"smiles": "Cc1ccc(-c2nn(-c3ccccc3)cc2CN=[N+]=[N-])cc1", "values": [{"measurement": "MBC", "setting": "Salmonella typhi [1]", "result": "inactive"}, {"measurement": "inhibition", "setting": "[2]", "result": "inactive"}, {"measurement": "inhibition", "setting": "[3]", "result": "inactive"}, {"measurement": "MIC", "setting": "Salmonella typhi [4]", "result": "inactive"}, {"measurement": "diameter of the inhibition zone (DIZ)", "setting": "Salmonella typhi [5]", "result": "inactive"}, {"measurement": "diameter of the inhibition zone (DIZ)", "setting": "Micrococcus luteus [6]", "result": "inactive"}, {"measurement": "MIC", "setting": "Micrococcus luteus [7]", "result": "inactive"}, {"measurement": "IC50", "setting": "[8]", "result": "Not Active"}, {"measurement": "MIC", "setting": "Salmonella paratyphi [9]", "result": "inactive"}, {"measurement": "MBC", "setting": "Micrococcus luteus [10]", "result": "inactive"}, {"measurement": "MBC", "setting": "Salmonella paratyphi [11]", "result": "inactive"}, {"measurement": "diameter of the inhibition zone (DIZ)", "setting": "Staphylococcus aureus", "result": "inactive"}, {"measurement": "diameter of the inhibition zone (DIZ)", "setting": "Salmonella paratyphi [12]", "result": "inactive"}]}, {"smiles": "CN(C)c1ccc(-c2cn(Cc3cn(-c4ccccc4)nc3-c3ccccc3)nn2)cc1", "values": [{"measurement": "MBC", "setting": "Salmonella typhi [1]", "result": "inactive"}, {"measurement": "inhibition", "setting": "[2]", "result": "inactive"}, {"measurement": "inhibition", "setting": "[3]", "result": "inactive"}, {"measurement": "MIC", "setting": "Salmonella typhi [4]", "result": "inactive"}, {"measurement": "diameter of the inhibition zone (DIZ)", "setting": "Salmonella typhi [5]", "result": "inactive"}, {"measurement": "diameter of the inhibition zone (DIZ)", "setting": "Micrococcus luteus [6]", "result": "inactive"}, {"measurement": "MIC", "setting": "Micrococcus luteus [7]", "result": "inactive"}, {"measurement": "IC50", "setting": "[8]", "result": "Not Active"}, {"measurement": "MIC", "setting": "Salmonella paratyphi [9]", "result": "inactive"}, {"measurement": "MBC", "setting": "Micrococcus luteus [10]", "result": "inactive"}, {"measurement": "MBC", "setting": "Salmonella paratyphi [11]", "result": "inactive"}, {"measurement": "diameter of the inhibition zone (DIZ)", "setting": "Staphylococcus aureus", "result": "inactive"}, {"measurement": "diameter of the inhibition zone (DIZ)", "setting": "Salmonella paratyphi [12]", "result": "inactive"}]}, {"smiles": "O=C([O-])Cc1ccccc1Nc1c(Cl)cccc1Cl.[Na+]", "note": "[DICLOFENAC SODIUM]", "values": [{"measurement": "inhibition", "setting": "[2]", "result": 66.4, "unit": "%"}, {"measurement": "inhibition", "setting": "[3]", "result": 93.1, "unit": "%"}, {"measurement": "IC50", "setting": "[8]", "result": 53.7, "unit": "µg/mL"}]}]}
